Arr AP2 block – blocks beta-arrestin peptide binding to AP2 adaptin; FITC-arrestin peptide / GST-AP2 beads, flow cytometry; AP2 beta2 appendage carries R879A mutation; inhibition, % at 10 µM; actives 0.31% (n = 340,000); AID 504490;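 active = inhibition above a set limit, near 3 SD of compounds lacking own fluorescence, cut at about 54% in these data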;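 note: plate controls were DMSO wells for no effect and 5 µM unlabelled arrestin peptide for full effect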
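System: GST-AP2 R879A glutathione beads. Medium: PBS with 0.05% Tween 20 and 0.1% BSA. Also added: FITC-arrestin peptide, 50 nM. Incubation: 12 min plus 1 h, RT. Measured by: high-throughput flow cytometry of beads, ex 488, em 535 nm. Evaluation: percent drop in bead-associated FITC signal.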
NRP1-CendR mod – NRP-1/CendR interaction modulation; FAM-RPARPAR peptide binding to NRP-1, fluorescence polarization; inhibition, % at 25 µM; actives 0.85% (n = 360,000);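 active = inhibition or corrected inhibition above about 18%, plus a signal ratio from 0.5 to 1.5, limit read from the data, passing the limit was not always enough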
Myeloid diff 2 – promotes myeloid progenitor differentiation | ER-HoxA9 myeloid progenitors, lysozyme-GFP differentiation, flow cytometry | calls only at 10 µM | actives 1% (n = 360,000) | AID 624256;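 active = normalized GFP-positive differentiation at or above the plate's own cutoff, the solvent-only control mean plus 3 SD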;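 note: cells exposed to compound for four days before flow analysis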
ATG4B inh – blocks human ATG4B protease cleavage of LC3 substrate; Q9Y4P1; ATG4B cleavage of LC3-PLA2, NBD-HPC fluorescence, 1 h; inhibition, % at 8.33 µM; actives 0.51% (n = 340,000); in the data active = inhibition above about 40%
Granule exo inh – lytic granule exocytosis inhibition | TALL-104 LAMP-1 surface exposure, flow cytometry; cells stimulated with thapsigargin and PMA | inhibition, % at 10 µM | actives 0.66% (n = 360,000);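 active = inhibition above about 55%, limit read from the data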
ABCB6 inh 2 – blocks the human ABCB6 transporter; actives 0.19% (n = 360,000); Q9NP58; K562-ABCB6 porphyrin accumulation, flow cytometry, 1 h; active compounds read low; fluorescence ratio to DMSO, % at 10 µM;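 active = fluorescence ratio to DMSO below 75%, the collection mean minus 3 SD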;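 note: signal is porphyrin accumulated inside mitochondria; 100% equals median channel fluorescence of DMSO control wells; lower ratio means ABCB6 inhibition with less porphyrin fluorescence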
Target sequence (Q9NP58 whole entry, looked up): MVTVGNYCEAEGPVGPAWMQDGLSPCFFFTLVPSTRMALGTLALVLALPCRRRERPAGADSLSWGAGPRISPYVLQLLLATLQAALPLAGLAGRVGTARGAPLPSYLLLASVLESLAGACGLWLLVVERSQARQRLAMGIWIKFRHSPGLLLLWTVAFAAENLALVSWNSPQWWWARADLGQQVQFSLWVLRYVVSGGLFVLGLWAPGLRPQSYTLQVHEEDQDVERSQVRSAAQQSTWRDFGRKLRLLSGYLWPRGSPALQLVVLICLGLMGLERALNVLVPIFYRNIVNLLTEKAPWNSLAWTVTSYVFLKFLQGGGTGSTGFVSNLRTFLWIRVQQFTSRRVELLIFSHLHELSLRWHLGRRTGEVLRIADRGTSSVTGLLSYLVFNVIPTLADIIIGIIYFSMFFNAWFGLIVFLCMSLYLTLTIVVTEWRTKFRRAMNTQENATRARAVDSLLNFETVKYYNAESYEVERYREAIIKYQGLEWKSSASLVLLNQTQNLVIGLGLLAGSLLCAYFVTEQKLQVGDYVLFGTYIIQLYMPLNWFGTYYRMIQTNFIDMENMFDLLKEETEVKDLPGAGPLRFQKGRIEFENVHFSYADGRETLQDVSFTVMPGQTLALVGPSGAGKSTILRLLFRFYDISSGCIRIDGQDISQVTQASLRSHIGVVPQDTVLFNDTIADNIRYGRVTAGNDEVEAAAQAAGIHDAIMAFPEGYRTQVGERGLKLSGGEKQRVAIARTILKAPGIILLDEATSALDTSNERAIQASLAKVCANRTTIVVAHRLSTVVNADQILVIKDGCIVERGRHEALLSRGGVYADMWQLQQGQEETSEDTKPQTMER
An asterisk follows results filed as active; i = inactive; . = no result shown; + = active, no number; ! = not confirmed by another sample. Shown are actives, neighbours in structure and some others; about 3.3% of the full set was active somewhere.

SMILES	Arr AP2 block	NRP1-CendR mod	Myeloid diff 2	ATG4B inh	Granule exo inh	ABCB6 inh 2
CC(Nc1nc(-c2ccc(F)cc2)cs1)c1nc2cc(C(F)(F)F)ccc2n1CCOCCO (stereo unspecified)	7	28*	i	-3	-6	94
Cc1ccc(CNC(=O)C2CCC(=O)N(C3CC3)C2)cc1 (stereo unspecified)	7	28*	i	0	31	96
COc1ccc(Cl)cc1NC(=O)Nc1cnccn1	-2	10	i	-5	-1	96
CCOC(=O)C1=CN(Cc2ccco2)S(=O)(=O)NC1c1ccc(F)c(Cl)c1 (stereo unspecified)	-8	-6	i	-1	-3	103
COc1ccc(F)cc1C(=O)C1CCCN(C(=O)c2cccc(N(C)C)c2)C1 (stereo unspecified)	-6	-3	i	8	0	92
O=C(Cc1ccc([N+](=O)[O-])cc1)c1ccccc1	12	3	+	4	-4	131
COc1cc(CC(NC(C)=O)C(=O)NC2CCN(C(=O)Nc3ccccc3C)CC2)cc(OC)c1 (stereo unspecified)	0	-2	i	5	-9	103
O=C(CCNC(=O)c1ccccc1)NCc1ccccc1F	16	12	i	-7	0	99
O=C(Nc1cc(C(F)(F)F)ccc1N1CCCC1)C1=COCCO1	18	-1	i	-3	-2	90
Cc1cc(N2CCCC2)ccc1/C=N/n1cnnc1	13	-54	+	-17	-1	98
CCCCCCC(=O)N(O)C1CC(=O)N(c2ccc(Cl)cc2)C1=O (stereo unspecified)	-2	5	i	-3	72*	100
CCCCN(C)C(=O)c1cccc(OC2CCN(CC(C)(C)C)CC2)c1	-6	8	i	10	-1	100
Cc1cc(C)c2nc3nc(C)c(C)cc3c(N)c2c1	2	-11	+	-7	6	105
C=CCN1C(=O)/C(=C2/Sc3ccccc3N2CC)SC1=S	-9	77*	i	3	-2	102
O=C(NC1CCN(Cc2ccccc2)CC1)c1ccc(Cn2c(=S)[nH]c3ccc(N4CCOCC4)cc3c2=O)cc1	-6	-4	+	-20	-2	107
O=c1oc(-c2ccccc2F)nc2c1cnn2-c1ccccc1	-1	-10	i	5	84*	94
Cc1cc(C)c(NS(=O)(=O)c2ccccc2)c(C)n1	.	-5	i	.	23	105
CCCCCCCCCCCCN1[C@@H](CC(C)=O)c2cc(C(F)(F)F)ccc2S1(=O)=O	27	9	i	-5	-10	90
Cc1cccc(C(=O)NNC(=O)c2ccccc2)c1	-21	-1	i	-12	-3	104
O=C(O)CC(CC(=O)Nc1nncs1)c1ccccc1 (stereo unspecified)	0	0	i	-14	0	108
CCc1cc(C(=O)OC)c(NC(=O)c2ccoc2C)s1	-3	39*	i	-3	1	91
CN(C)c1cc(N/N=C\c2ccccc2)nc(N(C)C)n1	-13	35*	i	5	-2	95
CCN1CCN(c2nc3c(c(=O)[nH]c(=O)n3C)n2Cc2ccccc2F)CC1	4	30*	i	-13	-3	97
O=C(/C=C/Nc1ccc(Oc2ccccc2)cc1)c1ccco1	7	2	i	31	5	86
CCN(CC(=O)Nc1ccccc1OC)C(=O)CSCc1c(C)noc1C	10	19	i	3	2	99
COc1cccc(/C=N/NC(=O)c2c(-c3ccccc3)noc2C)c1O	-10	2	+	-5	-8	94
COc1ccc(N2CCN(C(=O)c3ccc(CNS(=O)(=O)c4ccc(C)cc4)cc3)CC2)cc1	-2	9	i	-17	4	100
CCc1cc(C(=O)NC(C)C2CCCO2)cs1 (stereo unspecified)	0	2	.	5	-2	102
c1cc2c3c(cccc3c1)NC1(CCC3(CC1)Nc1cccc4cccc(c14)N3)N2	37	-14	i	0	60*	98

Screens (PubChem)
